Columns and labels:
[1] = tested on: Trypanosoma cruzi; test: Antitrypanosomal activity against Trypanosoma cruzi Tulahuen 2 epimastigotes assessed as inhibition of parasite growth at 25 uM relative to control; assay type: functional; details: read-out: GI
How it was run: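 Epimastigotes of T. cruzi Tulahuen 2 strain exposed to compound at 25 µM. Growth inhibition is given as percentage relative to untreated parasites. Values are means of three separate experiments, SD under 10%.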

[2] = Octanol-water partition coefficient of the compound; assay type: physicochemical
[3] = tested on: Trypanosoma cruzi; test: Antitrypanosomal activity against Trypanosoma cruzi Tulahuen 2 epimastigotes; assay type: functional, organism-based

| SMILES | inhibition of growth at 25 µM [1] [%] | logP [2] | IC50 [3] [µM] |
| --- | --- | --- | --- |
| Cc1ccc(-c2c(C#N)[n+]([O-])c3cc(F)ccc3[n+]2[O-])cc1 | 87.3 | 2.48 | 17.4 |
| N#Cc1c(-c2ccco2)[n+]([O-])c2ccc(C(F)(F)F)cc2[n+]1[O-] | 100 | 1.5 | 12.5 |
| N#Cc1c(-c2ccc(Cl)cc2)[n+]([O-])c2cc(Cl)c(Cl)cc2[n+]1[O-] | 89.8 | 3.1 | 13.8 |
| N#Cc1c(-c2ccco2)[n+]([O-])c2ccccc2[n+]1[O-] | 46.3 | 0.582 | 25 |
| N#Cc1c(-c2ccc(Cl)cc2)[n+]([O-])c2ccc(C(F)(F)F)cc2[n+]1[O-] | 100 | 3.22 | 9.2 |
| Cc1ccc2c(c1)[n+]([O-])c(C#N)c(-c1ccc(Cl)cc1)[n+]2[O-] | 88.4 | 2.6 | 17.4 |
| N#Cc1c(-c2ccccc2)[n+]([O-])c2cc(F)c(F)cc2[n+]1[O-] | 81.1 | 2.62 | 15.3 |
| Cc1cc2c(cc1C)[n+]([O-])c(-c1ccccc1)c(C#N)[n+]2[O-] | 97.4 | 2.33 | 22.1 |
| COc1ccc(-c2c(C#N)[n+]([O-])c3cc(C(F)(F)F)ccc3[n+]2[O-])cc1 | 114 | 2.45 | 10.7 |
| Cc1cc2c(cc1C)[n+]([O-])c(-c1ccc(OC(F)(F)F)cc1)c(C#N)[n+]2[O-] | 79.8 | 2.41 | 10.6 |
| Cc1ccc2c(c1)[n+]([O-])c(C#N)c(-c1ccc(F)cc1)[n+]2[O-] | 83.8 | 2.48 | 17.4 |
| Cc1ccc(-c2c(C#N)[n+]([O-])c3cc(Cl)c(Cl)cc3[n+]2[O-])cc1 | 95.6 | 3.1 | 14.6 |
| N#Cc1c(NC(=O)c2cccs2)[n+]([O-])c2cc(F)c(F)cc2[n+]1[O-] | 92.4 | 1.62 | 10.8 |
| Cc1ccc(-c2c(C#N)[n+]([O-])c3cc(C(F)(F)F)ccc3[n+]2[O-])cc1 | 114 | 2.95 | 12.3 |
| N#Cc1c(-c2ccccc2)[n+]([O-])c2ccc(C(F)(F)F)cc2[n+]1[O-] | 100 | 2.72 | 15.1 |
| N#Cc1c(-c2cccs2)[n+]([O-])c2ccc(C(F)(F)F)cc2[n+]1[O-] | 100 | 2.27 | 7.8 |
| COc1ccc2c(c1)[n+]([O-])c(C#N)c(-c1ccccc1)[n+]2[O-] | 111 | 1.58 | 19.3 |
| N#Cc1c(-c2ccc(Cl)cc2)[n+]([O-])c2ccc(F)cc2[n+]1[O-] | 85.4 | 2.74 | 13.4 |
| N#Cc1c(-c2ccco2)[n+]([O-])c2cc(F)c(F)cc2[n+]1[O-] | 70.7 | 1.38 | 13.1 |
| COc1ccc(-c2c(C#N)[n+]([O-])c3cc(F)ccc3[n+]2[O-])cc1 | 92.2 | 1.97 | 14.3 |
| N#Cc1c(-c2ccco2)[n+]([O-])c2ccc(F)cc2[n+]1[O-] | 83.4 | 0.983 | 14.9 |

| SMILES | inhibition of growth at 25 µM [1] [%] | logP [2] | IC50 [3] [µM] |
| --- | --- | --- | --- |
| N#Cc1c(-c2ccc(Cl)cc2)[n+]([O-])c2ccc(Cl)cc2[n+]1[O-] | 97.5 | 2.87 | 15.3 |
| N#Cc1c(-c2ccco2)[n+]([O-])c2ccc(Cl)cc2[n+]1[O-] | 64.5 | 1.11 | 18.9 |
| COc1ccc2c(c1)[n+]([O-])c(C#N)c(-c1ccc(Cl)cc1)[n+]2[O-] | 111 | 2.09 | 14.3 |
| N#Cc1c(-c2ccc(Cl)cc2)[n+]([O-])c2cc(F)c(F)cc2[n+]1[O-] | 80.9 | 2.87 | 11.3 |
| N#Cc1c(-c2ccccc2)[n+]([O-])c2ccc(F)cc2[n+]1[O-] | 89.4 | 2.23 | 15.4 |
| N#Cc1c(-c2ccc(OC(F)(F)F)cc2)[n+]([O-])c2cc(Cl)c(Cl)cc2[n+]1[O-] | 82 | 2.68 | 7.2 |
| COc1ccc(-c2c(C#N)[n+]([O-])c3cc(Cl)ccc3[n+]2[O-])cc1 | 110 | 2.09 | 14.3 |
| COc1ccc2c(c1)[n+]([O-])c(C#N)c(-c1cccs1)[n+]2[O-] | 109 | 1.11 | 14.3 |
| N#Cc1c(-c2ccc(Cl)cc2)[n+]([O-])c2ccccc2[n+]1[O-] | 97.1 | 2.35 | 18.1 |
| N#Cc1c(-c2ccc(F)cc2)[n+]([O-])c2cc(F)c(F)cc2[n+]1[O-] | 29.4 | 2.74 | 36.6 |
| Cc1cc2c(cc1C)[n+]([O-])c(-c1cccs1)c(C#N)[n+]2[O-] | 84.8 | 1.87 | 16.7 |
| Cc1ccc(-c2c(C#N)[n+]([O-])c3ccccc3[n+]2[O-])cc1 | 104 | 2.09 | 23.7 |
| N#Cc1c(-c2ccc(OC(F)(F)F)cc2)[n+]([O-])c2cc(F)c(F)cc2[n+]1[O-] | 74.4 | 2.45 | 9.9 |
| COc1ccc(-c2c(C#N)[n+]([O-])c3cc(C)ccc3[n+]2[O-])cc1 | 94.6 | 1.82 | 18.9 |
| N#Cc1c(-c2cccs2)[n+]([O-])c2ccc(Cl)cc2[n+]1[O-] | 100 | 1.89 | 7.1 |
| N#Cc1c(-c2ccco2)[n+]([O-])c2cc(Cl)c(Cl)cc2[n+]1[O-] | 67 | 1.64 | 13.1 |
| Cc1ccc2c(c1)[n+]([O-])c(C#N)c(-c1ccc(OC(F)(F)F)cc1)[n+]2[O-] | 75.1 | 2.18 | 10.7 |
| N#Cc1c(-c2ccc(F)cc2)[n+]([O-])c2ccc(Cl)cc2[n+]1[O-] | 92.7 | 2.74 | 13.2 |
| Cc1ccc2c(c1)[n+]([O-])c(C#N)c(-c1ccco1)[n+]2[O-] | 68.5 | 0.845 | 18.1 |
| N#Cc1c(-c2cccs2)[n+]([O-])c2cc(Cl)c(Cl)cc2[n+]1[O-] | 78.5 | 2.41 | 10.4 |
| N#Cc1c(-c2cccs2)[n+]([O-])c2cc(F)c(F)cc2[n+]1[O-] | 82.9 | 2.15 | 10.4 |

| SMILES | inhibition of growth at 25 µM [1] [%] | logP [2] | IC50 [3] [µM] |
| --- | --- | --- | --- |
| COc1ccc2c(c1)[n+]([O-])c(C#N)c(-c1ccco1)[n+]2[O-] | 33.4 | 0.354 | > 25 |
| N#Cc1c(-c2ccccc2)[n+]([O-])c2cc(Cl)c(Cl)cc2[n+]1[O-] | 90 | 2.87 | 15.3 |
| COc1ccc(-c2c(C#N)[n+]([O-])c3cc(F)c(F)cc3[n+]2[O-])cc1 | 91.6 | 2.09 | 12.1 |
| Cc1cc2c(cc1C)[n+]([O-])c(-c1ccco1)c(C#N)[n+]2[O-] | 64.7 | 1.1 | 20.1 |
| N#Cc1c(-c2ccc(OC(F)(F)F)cc2)[n+]([O-])c2ccccc2[n+]1[O-] | 100 | 1.94 | 14.5 |
| Cc1ccc(-c2c(C#N)[n+]([O-])c3cc(Cl)ccc3[n+]2[O-])cc1 | 104 | 2.6 | 17.4 |
| COc1ccc2c(c1)[n+]([O-])c(C#N)c(-c1ccc(F)cc1)[n+]2[O-] | 84.2 | 1.97 | 14.6 |
| COc1ccc(-c2c(C#N)[n+]([O-])c3cc(Cl)c(Cl)cc3[n+]2[O-])cc1 | 42.7 | 2.33 | 29 |
| N#Cc1c(-c2ccc(F)cc2)[n+]([O-])c2ccc(F)cc2[n+]1[O-] | 63.8 | 2.62 | 14.4 |
| N#Cc1c(-c2ccc(F)cc2)[n+]([O-])c2ccc(C(F)(F)F)cc2[n+]1[O-] | 100 | 3.1 | 14.9 |
| Cc1ccc(-c2c(C#N)[n+]([O-])c3cc(F)c(F)cc3[n+]2[O-])cc1 | 86.2 | 2.87 | 14.6 |
| N#Cc1c(-c2cccs2)[n+]([O-])c2ccccc2[n+]1[O-] | 100 | 1.35 | 12.7 |
| Cc1cc2c(cc1C)[n+]([O-])c(-c1ccc(Cl)cc1)c(C#N)[n+]2[O-] | 98.7 | 2.83 | 16.4 |
| Cc1ccc2c(c1)[n+]([O-])c(C#N)c(-c1ccccc1)[n+]2[O-] | 88.1 | 2.09 | 23.7 |
| N#Cc1c(-c2cccs2)[n+]([O-])c2ccc(F)cc2[n+]1[O-] | 100 | 1.75 | 13 |
| COc1ccc2c(c1)[n+]([O-])c(C#N)c(-c1ccc(C)cc1)[n+]2[O-] | 112 | 1.82 | 18.9 |
| N#Cc1c(NC(=O)c2ccco2)[n+]([O-])c2cc(F)c(F)cc2[n+]1[O-] | 53.1 | 0.868 | 19.2 |
| N#Cc1c(-c2ccc(OC(F)(F)F)cc2)[n+]([O-])c2ccc(F)cc2[n+]1[O-] | 80.2 | 2.33 | 13.1 |
| N#Cc1c(-c2ccccc2)[n+]([O-])c2ccccc2[n+]1[O-] | 36.9 | 1.84 | 66.6 |
| CC1CS(=O)(=O)CCN1/N=C/c1ccc([N+](=O)[O-])o1 (stereo not given) [NIFURTIMOX] | 100 | -0.746 |  |

Source: ChEMBL document CHEMBL1208769, “Anti-T. cruzi activities and QSAR studies of 3-arylquinoxaline-2-carbonitrile di-N-oxides” (Bioorg Med Chem Lett, 2010)
